# Screening data: PubChem BioAssay, several laboratories
# Wee1 degr inh – blocks degradation of human Wee1 kinase. P30291. HeLa Luc-Wee1K328M stability, luciferase luminescence; 100% = proteasome inhibitor MG132 effect. reporter increase, % at 5 µM. 220,000 compounds, 1.2% hits. AID 1321;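 active = activation above the mean of all tested compounds plus 3 SD, set per screening run, cut at about 8.8% in these data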;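 note: cells exposed to compound for 20 h before luminescence read; 0% = DMSO alone and 100% = MG132 at 30 µM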
# NCF1 inh – inhibitors of human p47phox binding; P14598; inhibition, % at 24.7 µM; 220,000 compounds, 0.53% hits; p47phox/p22phox peptide binding, fluorescence polarization, 2 h; AID 1274;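 note: 0% = p47phox with labelled peptide and 100% = labelled peptide alone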
# RBBP9 inh – inhibitors of human serine hydrolase RBBP9. O75884. recombinant RBBP9, FP-Rh probe fluorescence polarization. inhibition, % at 7.94 µM. 220,000 compounds, 0.2% hits. AID 1515;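 active = inhibition above the campaign mean of all tested compounds plus 3 SD, cut at about 14% in these data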;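 note: plate controls were DMSO wells with RBBP9 for no effect and wells lacking RBBP9 protein for full effect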
#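 Test system: recombinant human RBBP9; Timing: 30 min then 45 min, 25 °C; Detection: fluorescence polarization; Control set: RBBP9 with DMSO as uninhibited control, no-protein wells as full inhibition; Compound dosing: one concentration, 7.94 µM nominal, 0.794% DMSO; Probe or stimulus: FP-Rh activity-based probe, 375 nM before mixing.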
# eIF4E 4G PPI – eIF4E/eIF4G interaction inhibition in translation initiation; P63073+Q04637; TR-FRET eIF4E-eIF4GI(517-606) binding, 2 h; inhibition, % at 21.7 µM; 220,000 compounds, 0.37% hits; AID 782;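 note: 0% = full FRET control wells and 100% = background wells lacking eIF4GI fragment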
# 14-3-3 Bad inh – disrupts binding of bovine 14-3-3 zeta to phospho-Bad peptide. AID 781. inhibition, % at 21.7 µM. TR-FRET 14-3-3zeta/Dy647-pBad peptide displacement, 1 h. 220,000 compounds, 0.71% hits. P63103;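 active = inhibition above about 70%, limit read from the data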;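 note: 0% = full 14-3-3 plus peptide FRET controls and 100% = background without 14-3-3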
# * hit, by the source's call; . = no result given; + = active, no number; ! = a repeat was not active; [ ] = dose if it differs, or a comment. In the library only some 2.8% were active in any assay of this set; here they are far more common.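 Rule for the calls, unless noted: active = inhibition above about 30% (limit read from the data); inactive = the rest.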
SMILES,Wee1 degr inh,NCF1 inh,RBBP9 inh,eIF4E 4G PPI,14-3-3 Bad inh
CCc1nnc(NC(=O)Cc2sc(C)nc2-c2ccc(C)cc2)s1,1.0,5.5,-2.2,0.3,-2.9
Cc1ccc(-c2cc(C(=O)Nc3sc4c(c3C(=O)NCc3ccco3)CCC4)[nH]n2)c(O)c1,-1.7,-9.0,-4.6,-7.0,29.2
O=C(Nc1ccc2oc(-c3cccnc3)nc2c1)c1ccc2c(c1)OCCO2,2.4,-11.5,-6.8,10.2,80.8*
COc1ccc(/C=N/n2c(-c3cccs3)n[nH]c2=S)cc1,-2.8,-12.9,-8.9,32.8*,-10.5
Cc1c(CCOC(=O)C23CC4(C)CC(C)(CC(C)(C4)C2)C3)sc[n+]1CC(=O)c1ccccc1,-1.6,32.8*,-6.5,4.1,-4.9
O=C(Nc1nncs1)c1ccc(S(=O)(=O)c2ccccc2)cc1,9.3*,-10.0,-5.8,-4.0,-6.9
N#CC(C#N)=C1NC2(CCCCC2)Cc2ccccc21,1.3,-8.7,-9.2,-2.6,-3.6
C(=C\c1ccco1)/C=N/n1cnnc1,9.7*,-4.9,-9.8,5.4,-10.8
COc1ccc2sc(N3C(=O)CC(Cc4cccc(C)c4)C3=O)nc2c1 (stereo unspecified),-0.8,-5.4,-7.9,-0.2,88.1*
COc1ccc2[nH]c3nc(SCc4nnc(-c5ccccc5)o4)nnc3c2c1,-1.4,-46.9,2.5,-1.1,74.1*
CCOc1ccccc1OCCCCCc1c(C)n[nH]c1C,-2.0,-11.7,2.4,46.7*,32.9
CCC(CC)C(=O)OCC(=O)Nc1cc(OC)c([N+](=O)[O-])cc1C,3.5,-3.0,-10.3,-3.1,5.0
O=c1c(C/C=C/c2ccccc2)c(O)ccn1Cc1cccc(Cl)c1,10.6*,0.1,-5.9,-0.4,-10.9
COc1cccc(-c2csc(/C(C#N)=C/Nc3cc4oc5ccccc5c4cc3OC)n2)c1,0.6,-98.0,7.8,7.6,-21.8
COc1ccccc1-c1cc2nc(C)c(CCC(=O)NC(C)CCc3ccco3)c(C)n2n1 (stereo unspecified),-2.5,-0.5,-4.7,0.0,3.7
O=C(Cc1cccs1)Nc1ccc(S(=O)(=O)N2CCCC2)cc1,-0.6,-5.4,0.6,33.2*,33.4
Cc1cc(C)cc(-n2c(C)cc(/C=N\NC(=O)COc3cccc4cccnc34)c2C)c1,4.1,-29.9,-2.2,-1.0,-8.8
CCN1CCCC(NC(=O)c2cc([N+](=O)[O-])ccc2OC)C1 (stereo unspecified),-1.1,6.1,-4.5,7.2,-10.9
Brc1ccc(CN2CCN(c3ccccn3)CC2)s1,2.0,-18.8,4.5,5.7,85.5*
C=CCSc1nnc(-c2ccncc2)n1-c1ccc(OCC)cc1,0.4,+,4.5,1.7,7.8
C#CCn1c(=NC(=O)c2ccc(Br)s2)sc2cc(NC(C)=O)ccc21,2.8,18.0,-2.0,6.2,70.8*[fluorescence artefact?]
COc1cc(/C=C2\SC(=O)N(CCNC(=O)c3cnc(C)cn3)C2=O)cc(OC)c1OC,-0.8,-11.9,-2.6,2.8,-7.7
C/C(=N\Nc1ccc(S(N)(=O)=O)cc1[N+](=O)[O-])c1ccc2c(c1)OCO2,-1.6,37.5*,-6.1,18.7,62.6
C#CCOCCOCCOCCNc1nc(N2CCN(C(=O)[C@H](Cc3cc4ccccc4[nH]3)n3cc([C@@H](N)C(C)CC)nn3)CC2)nc(N2CCN(C(=O)[C@H](Cc3cc4ccccc4[nH]3)n3cc([C@@H](N)Cc4ccc(O)cc4)nn3)CC2)n1 (stereo partly specified),1.3,79.4*,-10.7,12.5,42.5
C=CCn1c(SCC(=O)NC(=O)c2cccc([N+](=O)[O-])c2)nnc1-c1ccccc1,-0.6,-4.5,-7.2,0.5,6.1
SMILES,Wee1 degr inh,NCF1 inh,RBBP9 inh,eIF4E 4G PPI,14-3-3 Bad inh
c1ccc(-c2cn(-c3ccccc3)c3[n+]2CCS3)cc1,-3.4,0.1,-1.4,0.3,5.8
CCS(=O)(=O)n1nc(-c2ccccc2)nc1SC,0.3,5.9,4.1,-0.5,9.1
c1ccc(CC2CCN(C(c3cccs3)c3nnnn3C3CCCC3)CC2)cc1 (stereo unspecified),-1.1,-72.3,-9.4,10.0,-1.9
COc1ccc(-c2cc(C(=O)Nc3cccc(S(=O)(=O)NCc4ccco4)c3)c3ccccc3n2)cc1OC,3.8,-60.0,-46.4,-6.0,1.2
CCOC(=O)CCc1c(C)c2ccc(OCc3cc([N+](=O)[O-])ccc3OC)cc2oc1=O,0.3,-23.9,-3.9,-6.0,-7.7
O=C(Nc1cccc(S(=O)(=O)N2CCCCCC2)c1)c1ccc2c(c1)OCO2,0.6,-7.9,-5.8,-3.2,77.7*
COc1ccc(CC(=O)Nn2c(-c3ccccc3)nc3ccccc3c2=O)cc1,-3.5,-6.9,-6.3,-3.3,4.5
CN(C)S(=O)(=O)Nc1ccccn1,-1.1,-0.9,3.2,54.9*,4.1
CCc1c(C)c(C#N)c2[nH]c3ccccc3n2c1=S,1.9,30.3*,-8.3,33.3*,-14.8
CCCCOC(=O)Nc1ccc(N2CCCCC2)cc1,9.1*,-12.1,-8.6,2.6,2.2
COc1ccc(NC(=O)CO/N=C2\CCCc3nonc32)cc1,0.8,-2.5,-2.3,3.8,-21.4
CC1(C)CC(=O)C2=C(C1)Nc1cc3c(cc1C2c1ccc2c(c1)OCO2)OCO3 (stereo unspecified),2.7,59.4*,-6.9,0.3,0.0
COc1cc(SC)ccc1C(=O)OCC(=O)NC1CC1,-0.7,-1.6,-10.0,1.0,4.9
COc1ccc(NC(=O)Nc2ccc3oc(C)nc3c2)cc1,3.1,-6.6,0.4,0.0,-4.5
COCCn1nnnc1CN1CCN2CCCC2C1 (stereo unspecified),1.3,18.8,-5.8,0.7,85.7*
O=S1(=O)CC(O)C(N=Nc2c(O)n(Cc3ccccc3)c3ccccc23)C1 (stereo unspecified),1.6,-8.8,-6.7,-3.0,4.0
Cc1cc(SCC(=O)N(C)CC(=O)Nc2ccc(F)cc2)nc2ccccc12,-1.1,-27.4,-8.5,-0.9,3.5
COc1ccc(-c2nnc(SCc3ccc(C(=O)O)cc3)n2N)cc1,2.4,7.4,-0.5,-1.5,1.8
CCOc1cc(C(=O)Nc2ccc3c4c(cccc24)C(=O)N3CC)cc(OCC)c1OCC,-0.4,-0.8,-5.4,59.0*,-2.4
CCOC(=O)c1c(C)c(C(=O)Nc2ccc3c(c2)OCCO3)c(C)n1C,9.2*,-21.3,-5.8,-3.2,1.9
CCn1c2ccc(OC)cc2c2nc3ccccc3nc21,-0.9,-26.9,-2.7,0.8,0.8
CNC(=O)CS(=O)CC(=O)Nc1cc(OCCOC)c(Cl)cc1Cl (stereo unspecified),8.9*,-0.5,-5.6,1.4,-7.3
CS(=O)(=O)NCC(c1ccco1)N1CCN(c2ccc(F)cc2)CC1 (stereo unspecified),-2.0,-4.3,-7.5,-5.8,-2.9
COc1ccc(-c2cn(-c3ccccc3)c3[n+]2CCS3)cc1,10.6*!,-6.6,-6.2,-5.7,-23.4
CCSS(=O)(=O)c1cccc2cccnc12,2.2,51.9*,-1.5,22.7,14.9
